# In the library only some 1.2% were active in any assay of this set; here they are far more common.
# APOBEC3G inh – APOBEC3G (human) deaminase inhibition; Q9HC16; recombinant A3G, ssDNA deamination FAM/TAMRA fluorescence; inhibition, % at 20 µM; 330,000 tested, 0.28% active; AID 493012;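 active means inhibition of at least 40% at 20 µM, with no more than 30% in the related APOBEC3A deaminase screen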;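 further: plate controls were DMSO wells with A3G for no effect and wells lacking A3G enzyme for full effect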
# Target sequence (Q9HC16 whole entry, looked up): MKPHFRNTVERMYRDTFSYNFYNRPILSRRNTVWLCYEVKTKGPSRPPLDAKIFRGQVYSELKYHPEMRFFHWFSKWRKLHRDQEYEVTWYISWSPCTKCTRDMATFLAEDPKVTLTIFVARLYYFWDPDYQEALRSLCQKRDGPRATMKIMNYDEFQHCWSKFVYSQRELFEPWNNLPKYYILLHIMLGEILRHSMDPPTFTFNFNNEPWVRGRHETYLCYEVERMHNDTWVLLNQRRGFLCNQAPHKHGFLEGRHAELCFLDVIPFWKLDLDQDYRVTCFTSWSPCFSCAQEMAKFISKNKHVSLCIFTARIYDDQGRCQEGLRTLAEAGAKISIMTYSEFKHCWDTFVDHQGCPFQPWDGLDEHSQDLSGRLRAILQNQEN
# ABHD5 PLIN5 PPI – inhibitors of human ABHD5-perilipin-5 interaction; 360,000 tested, 0.78% active; Split G. princeps luciferase complementation, luminescence, 4 h; inhibition, % at 4 µM;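 active means inhibition above the mean inhibition across every tested compound plus 3 SD, cut at about 22% in these data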;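 further: 0% = DMSO only wells and the 100% control is not disclosed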
# FN deposit inh – fibronectin deposition inhibition | AH1F fibroblasts, Alexa488-fibronectin deposition fluorescence, overnight | inhibition, % at 12.6 µM | 350,000 tested, 0.086% active;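 active means mean inhibition across replicates of 30% or more, regardless of how many single replicates reach that level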;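 further: positive control wells lacked labelled fibronectin entirely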
#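 Material – AH1F fibroblast monolayer, labelled fibronectin deposition · Reagent – labelled fibronectin 24 nM · Timing – 1 h adhesion, overnight exposure · Measured by – fluorescence at 485 nm excitation, 525 nm emission · Read-out – inhibition of fibronectin deposition signal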
# A3A deaminase – inhibitors of human APOBEC3A DNA deaminase. P31941. recombinant A3A, FAM/TAMRA ssDNA deamination fluorescence. inhibition, % at 20 µM. 330,000 tested, 0.41% active. AID 493011;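 active means at least 40% inhibition at 20 µM here, with at most 30% in a related deaminase screen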;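 further: plate controls were A3A with DMSO for no effect and wells lacking A3A enzyme for full effect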
# Target sequence (P31941 whole entry, looked up): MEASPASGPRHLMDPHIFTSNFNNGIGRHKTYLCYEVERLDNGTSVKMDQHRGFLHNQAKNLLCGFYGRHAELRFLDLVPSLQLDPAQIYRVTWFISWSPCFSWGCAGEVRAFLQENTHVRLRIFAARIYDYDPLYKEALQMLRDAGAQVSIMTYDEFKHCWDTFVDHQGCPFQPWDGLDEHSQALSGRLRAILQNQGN
# A3A conf – confirmation of human APOBEC3A DNA deaminase inhibitors; inhibition, % at 20 µM; 1,400 tested, 63% active; recombinant A3A, ssDNA deaminase UDG fluorescence assay; shares compounds with A3A deaminase; AID 493151;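 active means inhibition reaching a set limit, 80% of the first screen's cutoff, at 20 µM in any replicate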;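 further: plate controls were DMSO wells with A3A for no effect and wells lacking A3A enzyme for full effect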
# UDG ctr A3A – inhibits UDG, flagging false APOBEC3A inhibitors. 1,000 tested, under 10 active. shares compounds with A3A deaminase. inhibition, % at 20 µM. AID 504714. UDG counterscreen, FAM/TAMRA uracil oligo fluorescence; call rule not given here
# An asterisk follows results filed as active; nt = no result given.
SMILES,APOBEC3G inh,ABHD5 PLIN5 PPI,FN deposit inh,A3A deaminase,A3A conf,UDG ctr A3A
C[C@H](CO)N1C[C@H](C)[C@@H](CN(C)C(=O)NC2CCCC2)OCc2cnnn2CCCC1=O,nt,nt,-3,nt,nt,nt
CCCNC(=O)N1CC2(CN(Cc3cccc(F)c3)C2)c2c([nH]c3cc(OC)ccc23)[C@@H]1CO,nt,nt,9,nt,nt,nt
Cc1cc2c(cc1C)[n+](C)cn2CC(O)COCc1ccccc1 (configuration not stated),8,2,nt,41*,25,nt
Cc1ccc(S(=O)(=O)/N=C2/NC(=O)/C(=C/c3ccc(Br)o3)S2)cc1,-6,8,nt,52*,-5,1
OC1CCCN(Cc2cccc3ccccc23)C1 (configuration not stated),4,1,-5,2,nt,nt
C[C@@H]1CN([C@@H](C)CO)S(=O)(=O)c2ccc(-c3ccccc3)cc2O[C@@H]1CN(C)Cc1ccccc1,nt,nt,-11,nt,nt,nt
COC(=O)c1ccc(Cn2c(C)cc(C)[n+]2C)o1,29,4,-4,52*,72*,-3
C[C@@H]1C(=O)N[C@@H](c2ccc(F)cc2)CC=CC[C@H](C)Oc2ccccc2C(=O)N1C (mixture of isomers),nt,nt,-12,nt,nt,nt
CCC(=O)Nc1ccc(-c2nnc(SCC(=O)Nc3nccs3)n2C)cc1,29,-9,13,53*,13,nt
COc1ccc(C(CC(=O)N2CCCCC2)c2c(OC)cc(OC)c3c(-c4ccccc4)cc(=O)oc23)cc1 (configuration not stated),22,-7,-9,72*,73*,4
O=S(=O)(c1ccc(F)cc1)N1CC[C@@H]2[C@@H](CO)Nc3ccc(-c4ccc(F)cc4)cc3[C@@H]21,nt,nt,-2,nt,nt,nt
COc1ccc(C(=O)c2ccc(Br)cc2)cc1,-2,-7,-1,3,nt,nt
CCN1C(N(C)CCc2cccs2)=N[C@@H](c2ccccc2)C(C(=O)OC)=C1C,22,-3,nt,52*,52*,-2
CC(C)Cc1nnc(NC(=O)Nc2ccccc2)s1,-4,5,3,70*,1,4
C[N+]1(CCCCCCC(=O)/C=N/O)CCCCCC1,27,1,-2,42*,61*,0
COc1ccc(NC(=O)C(=O)N2N=C3CCCCC3C2(O)C(F)(F)F)cc1 (configuration not stated),10,-1,nt,55*,54*,-1
C#CCOCCOCCOCCNc1nc(N2CCN(C(=O)CCCCCCCCCCNC(=O)[C@H]([C@@H](C)CC)n3cc(CCCCN=C(N)N)nn3)CC2)nc(N2CCN(C(=O)CCCCCCCCCCNC(=O)[C@H](CCCN=C(N)N)n3cc(C[C@@H](C)CC)nn3)CC2)n1,-4,nt,nt,-4,nt,nt
CCN(CC)c1ccc(C(=O)NNC(=O)CCNC(=O)c2ccccc2)cc1,-5,-12,-3,-3,nt,nt
O=C(O)Cc1ccc(S(=O)(=O)N2CCCC2)s1,7,9,-13,49*,51*,-2
Cn1c(CNC(=O)c2ccco2)nnc1SCC(=O)N1c2ccccc2Sc2ccccc21,18,-1,nt,63*,58*,-3
Cc1[nH]c(=O)c(C#N)c(C)c1CCC(=O)Nc1cc(S(C)(=O)=O)ccc1Cl,18,4,0,73*,42*,-3
O=C(N[C@H]1CC[C@@H](CCn2cc(-c3ccccc3)nn2)O[C@@H]1CO)c1cnccn1,nt,nt,-2,nt,nt,nt
O=C(Nc1ccc(Cl)cc1)c1ccc2c(=O)n3c(nc2c1)CCCCC3,11,5,4,52*,-4,nt
CCCC(=O)Nc1ccc(C(=O)/C=C/c2ccc(SC)cc2)cc1,-7,20,nt,-4,nt,nt
CNC(=O)CN(CCc1ccccc1)S(=O)(=O)c1ccc(OC)cc1,1,1,9,45*,25,nt
SMILES,APOBEC3G inh,ABHD5 PLIN5 PPI,FN deposit inh,A3A deaminase,A3A conf,UDG ctr A3A
CCN1/C(=C/c2cccc[n+]2C)Sc2ccc(OC)cc21,15,15,-6,53*,87*,-2
Cc1cc(C)n2nc[n+](C)c2n1,22,0,nt,53*,39*,-2
FC(F)(F)c1cc(-c2cccs2)nc2cc(-c3ccccc3)nn12,-7,-6,-3,0,nt,nt
COc1ccc(N2CCN(C(=O)Cc3ccc(S(=O)(=O)N4CCOCC4)s3)CC2)cc1,10,3,-6,49*,25,nt
CCOc1ccc(NC(=O)c2cc(C3CC3)nc3c2cnn3C(C)C)cc1OC,10,-2,-5,51*,28,nt
Cc1cc(Cl)ccc1OCC(=O)N[C@@H](Cc1ccccc1)c1nc2ccccc2[nH]1,15,4,2,42*,24,nt
O=C(COc1ccccc1)Nc1ncn[nH]1,-6,2,5,-6,nt,nt
COCCN(CC(=O)Nc1cccc(C)c1C)C(=O)CN1C(=O)NC2(CCCCC2)C1=O,6,-2,nt,41*,49*,1
O=C(Nc1nc(-c2ccco2)c(-c2ccco2)s1)C1CC(=O)N(c2ccc3c(c2)OCCO3)C1 (configuration not stated),27,33*,4,49*,37*,-4
CN(C)CCCNc1c2ccccc2nc2ccccc12,21,-4,-9,54*,54*,4
C=C(NC(=O)C(=C)NC(=O)c1csc(C2=NC3c4csc(n4)C4NC(=O)c5csc(n5)C([C@@](C)(O)C(C)O)NC(=O)C5CSC(=N5)/C(=C\C)NC(=O)C(C(C)O)NC(=O)c5csc(n5)[C@]3(CC2)NC(=O)C(C)NC(=O)C(=C)NC(=O)C(C)NC(=O)C(C(C)CC)NC2C=Cc3c(C(C)O)cc(nc3C2O)C(=O)OC4C)n1)C(N)=O (some centres not stated),-2,nt,nt,-1,nt,nt
CCN1/C(=C2\C(=O)N(c3ccccc3)N=C2C)C=Cc2cc(C)ccc21,18,-2,0,49*,21,nt
COc1ccc(-n2cccc2/C=C/[N+](=O)[O-])cc1,-7,12,-6,-1,nt,nt
CCN1CCN(C(=O)c2cc3cc([N+](=O)[O-])ccc3oc2=O)CC1,-7,2,0,-2,nt,nt
O=C1/C(=C\c2ccccc2)CCC/C1=C/c1ccccc1,nt,5,0,nt,nt,nt
COc1ccc(OC)c(-c2csc(NC(=O)Cc3ccc(F)cc3)n2)c1,3,-6,-16,-2,nt,nt
C[C@H]1CN([C@@H](C)CO)C(=O)c2ccccc2-c2ccccc2CO[C@H]1CN(C)Cc1ccc(F)cc1,nt,nt,10,nt,nt,nt
Cc1cc(C(=O)N/N=C/c2cc(Br)c(Br)o2)n[nH]1,16,-3,-7,58*,37*,0
CCOc1ccc(C(C)=O)cc1N1C(=O)C2C3C=CC(C3)C2C1=O (configuration not stated),2,-3,nt,15,nt,nt
COc1cccc(CN(CC(=O)NCc2ccc(F)cc2)C(=O)c2ccco2)c1,-2,-1,-4,45*,-6,-3
O=C(/C=C/c1ccc([N+](=O)[O-])cc1)NCc1ccco1,-5,1,-2,-4,nt,nt
O=C(OCc1nc2ccsc2c(=O)[nH]1)c1ccccc1,-11,-5,nt,56*,-2,-2

# Source: PubChem BioAssay (several laboratories)
